High-throughput results as filed in PubChem.
aDG glyco act – activators of alpha-DG glycosylation, primary screen, uHTS, Pro5-aDG cells, AlphaScreen; AID 624168, 2012; activation, % at 10 µM; alpha-DG glycosylation AlphaScreen (IIH6); 0% Pro5, 100% B10-LARGE cell signal; 360,000 tested, 0.22% active;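 active = activation of at least 8% versus controls, or a plate z-score of at least 8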;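 also: Pro5 are CHO cells carrying HIG-tagged alpha-DG that lacks glycosylation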
Rce1 inh – yeast Rce1p protease inhibitors, primary screen, biochemical, fluorescence, cell-free homogeneous. CAAX prenyl protease 2 (Saccharomyces cerevisiae (strain ATCC 204508 / S288c)), Q03530. yeast membranes, quenched prenylated peptide cleavage fluorescence. calls only. 290,000 tested, 0.27% active. AID 2563, 2010;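 active = fall in fluorescence gain of 50% or more versus controls, with final raw signal at or below 3038400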
Target sequence (Q03530 whole entry, looked up): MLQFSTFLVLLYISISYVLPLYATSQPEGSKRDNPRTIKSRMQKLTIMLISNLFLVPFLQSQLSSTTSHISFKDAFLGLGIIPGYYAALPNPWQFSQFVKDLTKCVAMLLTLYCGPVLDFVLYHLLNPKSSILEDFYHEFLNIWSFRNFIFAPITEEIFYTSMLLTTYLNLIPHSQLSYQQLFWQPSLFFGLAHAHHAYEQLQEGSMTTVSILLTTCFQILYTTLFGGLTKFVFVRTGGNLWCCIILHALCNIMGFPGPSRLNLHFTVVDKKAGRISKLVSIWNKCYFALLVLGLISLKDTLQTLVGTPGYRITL
T cell HTS – modulators of CD8 T cell-vesicle binding, primary screen, mouse 2C CD8+ T cells, flow cytometry. 2C CD8+ T cell-vesicle binding; hits give low values. response (vesicle binding), % at 7 µM. 330,000 tested, 0.068% active. AID 2052, 2009;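 active = response, share of CD8 T cells binding vesicles, and their 90th percentile fluorescence all below set limits, cut at about 80% in these data, passing the limit was not always enough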;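 also: values below 100% mean blocked vesicle binding to the CD8+ T cells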
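System: murine 2C transgenic CD8+ T lymphocytes; also added: QL9-loaded Drosophila micro-vesicles; times: binding 1.5 h at 37 °C; measured by: flow cytometry, PE anti-B7-1 (FL2) versus Alexa647 anti-CD8 (FL8), PFA-fixed; control set: Peptide-free naked vesicles (low) and QL9 vesicles with 0.7% DMSO vehicle (high)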
PolyA inhibitor – polyadenylation inhibitors in yeast reporter cells, primary screen, luminescence, S. cerevisiae; AID 1875, 2009; S. cerevisiae SKY197-pL101 polyadenylation reporter, beta-gal luminescence; efflux-impaired pdr1/pdr3 knockout yeast; score 100 = 6 SD above DMSO; activity score, % at 12 µM; 300,000 tested, 0.02% active;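 active = lowest replicate activity score at least 50, where 100 means six control SD above control mean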;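 also: yeast exposed to compound for 9 h at 30 °C; higher score means more reporter readthrough which indicates perturbed polyadenylation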
aDG glyco conf – alpha-DG glycosylation enhancers, retest, confirmation, single concentration, Pro5-aDG cells | shares compounds with aDG glyco act | IIH6 AlphaLISA; scaled to LARGE-overexpressing B10 cells as 100% | activation, % at 10 µM (by protocol) | 600 tested, 17% active;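 active = activation of at least 7% in one or more replicates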;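 also: cells exposed to compound for two days before detection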
A number is an active result; - = inactive; . = no result shown; + = active, no number. This is a sample that favours compounds with a hit; in the whole collection about 0.51% have one here.

SMILES	aDG glyco act	Rce1 inh	T cell HTS	PolyA inhibitor	aDG glyco conf
O=C(O)CSc1nnc(-c2ccccc2O)n1Cc1ccccc1	83	-	-	-	-
CCn1c(CC(=O)Nc2ccc(F)cc2)nnc1SCC(=O)NC1CCCC1	-	-	-	-	.
Cc1cc(OCc2nc(-c3cccs3)no2)cc(C)c1Cl	7.7	-	-	-	-
O=C(Nc1ccc(O)cc1)c1ccccc1OCc1ccccc1	-	-	-	-	.
CCOC(=O)C1(C)CCCN(C(=O)c2ccc(F)cc2Cl)C1 (centres undefined)	-	.	.	.	.
O=C(OC[C@@H]1CCCN2CCCC[C@H]12)c1cc2ccccc2oc1=O	-	+	-	-	.
CCCNC(=O)C1(CC2CC(c3ccccc3)=NO2)CCN(C(=O)C2CCCC2)CC1 (centres undefined)	-	.	-	.	.
Cc1ccccc1C(=O)NCC(=O)Nc1ccc(C)c(S(=O)(=O)N2CCCCCC2)c1	-	-	-	-	.
CN(C(=O)c1ccccc1C(=O)OCC(=O)c1ccc(F)c(F)c1)C1CCCCC1	-	.	.	.	.
COc1cc(C(=O)C(=O)N2CCC(Cc3ccccc3)CC2)cc2ccccc12	10	.	.	.	-
Cc1oc(-c2ccc(Cl)cc2)nc1CS(=O)CC(=O)NCc1ccco1 (centres undefined)	-	+	-	-	.
O=C(CSc1nnc(Cn2nnc3ccccc32)o1)N(Cc1ccc(Cl)cc1)c1ccccc1	6.4	-	-	-	-
CCc1ccc([C@H]2[C@@H]3C(=O)C[C@@H]4C(=O)NC(=O)[C@@H]4[C@@H]3CN2S(=O)(=O)c2ccc(C)cc2)cc1	-	.	.	.	.
CN(CCCCOc1ccc(F)cc1)Cc1ccccc1	-	-	-	-	.
COc1ccc(OC)c(C(=O)N(C[C@H]2CC[C@@H]([C@@H]3CC[C@H](CO)O3)O2)C(C(=O)NC(C)(C)C)c2ccc(-c3ccccc3)cc2)c1 (some centres undefined)	5.8	.	.	.	-
CN=c1sc(C(=O)Nc2ccccc2)c(C)n1C	-	-	-	-	.
CCOC(=O)c1ccc(NC(=O)C(=O)NCc2ccncc2)cc1	-	-	-	-	.
CCOc1ccccc1N(CC(=O)Nc1ccccc1F)S(=O)(=O)c1ccccc1	-	-	-	-	.
COc1ccc(Cl)cc1Nc1nc(C)nc2c1oc1ccccc12	-	+	-	-	.
COC(=O)C1CCN(C(=O)COC(=O)c2cc(-c3ccccc3)nc3ccc(OC)cc23)CC1	6.7	.	-	.	-
N=c1n(CCN2CCOCC2)c2ccccc2n1CC(=O)c1ccc(Cl)c(Cl)c1	7.7	-	-	-	6.6
N#CCC(=O)Nc1ccc(C(=O)OCC(=O)N=c2sccn2Cc2ccccc2Cl)cc1	5.4	-	-	-	-
O=C(Nc1ccccc1)c1ccccc1OCc1ccc(F)cc1	3.8	-	-	-	-
COc1ccccc1/C=N/NC(=O)C(NC(=O)c1ccccc1)=C(C)C	32	-	-	-	-
O=C1NC(c2ccc3ccccc3c2)Nc2ccccc21 (centres undefined)	-	.	.	.	.
SMILES	aDG glyco act	Rce1 inh	T cell HTS	PolyA inhibitor	aDG glyco conf
COc1ccc2c(c1)c(-c1csc(N)n1)c(C)n2C	-	-	-	-	.
CCC(=O)Nc1ccc2oc(-c3cccnc3)nc2c1	-	-	-	-	.
CN(CC(=O)Nc1cccc(F)c1)C(=O)c1cccc(S(=O)(=O)N2CCN(c3ccccc3)CC2)c1	8.0	-	-	-	-
O=C(Nc1ccc2ncccc2c1)c1cccc(Br)c1	-	-	-	-	.
C/C(=N\Nc1nc(C)cc(-c2ccccc2)n1)c1ccc(C)o1	4.6	-	-	-	-
CC1CCN(C(=O)c2cc(S(=O)(=O)N3CCOCC3)ccc2N2CCCC2)CC1	-	.	-	.	.
Cc1oc2c(CN3CCCCC3)c(O)ccc2c(=O)c1-c1ccc(Br)cc1	-	-	-	-	.
CC(=O)Nc1ccc(S(=O)(=O)NCC2(N3CCOCC3)CCCCC2)cc1	-	.	.	.	.
CCOc1ccc(N2CC(C(=O)N3CCN(c4ccccn4)CC3)CC2=O)cc1 (centres undefined)	10.5	-	-	-	10.3
CCCCCCc1nc2ccccc2c(=O)n1NC(=O)c1c(O)c2c(n(CC(C)C)c1=O)CCCC2	6.3	-	-	-	-
CC(Oc1ccccc1F)C(=O)NNC(=O)C1CC(=O)N(c2ccc3c(c2)OCCO3)C1 (centres undefined)	-	-	-	-	.
CCCCNS(=O)(=O)c1cccc(NC(=O)[C@H]2C[C@H](O)[C@@H](CO)O2)c1	-	.	.	.	.
COc1cc(C(=O)C(=O)N2CCN(c3ccc(C)cc3)CC2)cc2ccccc12	-	.	.	.	.
COc1ccccc1[C@@H]1C(c2cccc(C)c2)=NN(c2ccc(Br)cc2)[C@H]1C(=O)N1CCOC1=O	4.9	.	.	.	-
Cc1oc(-c2ccccc2Cl)nc1CS(=O)CC(=O)NCc1ccco1 (centres undefined)	-	-	-	-	.
NC(CCc1ccccc1)c1csc(Nc2ccc(C(=O)c3ccccc3)cc2)n1 (centres undefined)	8.0	.	.	.	-
COc1ccccc1[C@@H]1C(c2ccccc2)=NN(c2ccc(Br)cc2)[C@H]1C(=O)N1CCOC1=O	-	.	.	.	.
Nc1ccc(C(=O)NNC(=O)C2COc3ccccc3O2)cc1[N+](=O)[O-] (centres undefined)	-	-	-	-	.
O=C(COC(=O)CN1C(=O)C2CCCCC2C1=O)Nc1c(Cl)cccc1Cl (centres undefined)	4.4	.	-	.	-
CC(=O)Nc1cccc(-c2ccnc3c2CC(C(=O)Nc2cccc(N(C)C)c2)O3)c1 (centres undefined)	-	.	.	.	.
COc1ccc(CCNC(=S)NCCc2ccc(OC)c(OC)c2)cc1OC	-	-	66	-	.
COc1ccccc1/C=N/NC(=O)c1ccc(Br)cc1	-	-	-	-	.
Cc1ccccc1-c1cccc([C@@H]2C[C@H]3[C@H](CON3C)CN2S(=O)(=O)c2ccccc2C)c1	6.0	.	.	.	-
CN(CCCn1ccc(N)nc1=O)Cc1ccco1	-	.	.	.	.
CC(C)(C)c1ccc(OCCCNC2CCCC2)cc1	6.7	-	-	-	-
SMILES	aDG glyco act	Rce1 inh	T cell HTS	PolyA inhibitor	aDG glyco conf
CCOc1ccc(-n2ccnc(SCC(=O)NC3CCCC3)c2=O)cc1	-	+	-	-	.
CCCc1cnc(NCCNCC(O)COc2ccc(Cl)c(Cl)c2)nc1 (centres undefined)	-	-	-	-	.
CCc1ccc(OC2(C)CCN(Cc3ccc4c(c3)OCCO4)C2)cc1 (centres undefined)	-	.	.	.	.
Nn1cc(-c2ccccc2)nc1SCC(=O)NC1CCS(=O)(=O)C1 (centres undefined)	6.9	-	-	-	-
O=C(CSc1nnc(Cn2nnc3ccccc32)o1)Nc1cccc(Cl)c1	-	-	-	-	.
C[C@H]1CN([C@@H](C)CO)S(=O)(=O)c2ccc(-c3ccc(C#N)cc3)cc2O[C@H]1CN(C)C(=O)CN(C)C	-	.	.	.	.
COc1cccc(C(=O)Cn2c(=N)n(C)c3ccccc32)c1	7.5	-	-	-	5.1
